# In ChEMBL document CHEMBL4732243, “Design, synthesis, and structure activity relationship analysis of new betulinic acid derivatives as potent HIV inhibitors” (Eur J Med Chem, 2021):
# Assays:
# [1] = test system: Human immunodeficiency virus 1; test: Potency index, ratio of IC50 for bevirimat to IC50 for test compound for antiviral activity against HIV-1 NL4-3 infected in human MT4 cells assessed as reduction in p24 gag protein incubated for 4 days by ELISA; assay type: functional; conditions: time 4 day
# Summary of the method: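 MT-4 cells infected with HIV-1 NL4-3 at MOI 0.01 and cultured with the test compounds. Bevirimat was run in parallel as the reference control. Supernatant p24 was measured on day 4 post-infection by antigen-capture ELISA. IC50 is the concentration that inhibits NL4-3 replication by 50%. The index is the bevirimat IC50 divided by the test-compound IC50.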
# [2] = test system: Human immunodeficiency virus 1; test: Antiviral activity against HIV-1 NL4-3 infected in human MT4 cells assessed as reduction in p24 gag protein incubated for 4 days by ELISA; assay type: functional, organism-based; conditions: Human immunodeficiency virus 1, NL4-3, MT4, 96 h
# Summary of the method: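 MT-4 cells infected with HIV-1 NL4-3 at MOI 0.01, serial compound concentrations, in 96-well format. Supernatant p24 antigen measured by capture ELISA on day 4 post-infection. IC50 is the concentration that inhibits NL4-3 replication by 50%. Bevirimat run in parallel as the reference.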
# MT4 = test: Cytotoxicity against human MT4 cells assessed as reduction in cell viability incubated for 2 days by CytoTox-Glo cytotoxicity assay; assay type: cell-based; conditions: mt4, 48 h, time 2 day
# Summary of the method: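 Mock-infected MT-4 cells cultured 2 days with a range of compound concentrations. Viability measured by CytoTox-Glo, following the kit protocol, as percent viable cells. CC50 is the concentration giving a 50% reduction in cell viability.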
compound,measurement,setting,value
C=C(C)[C@@H]1CC[C@]2(C(=O)N3CCN(C(=O)/C=C/c4ccc(OCOC)c(OC)c4)CC3)CC[C@]3(C)[C@H](CC[C@@H]4[C@@]5(C)CC[C@H](OC(=O)CC(C)(C)C(=O)O)C(C)(C)[C@@H]5CC[C@]43C)[C@@H]12,Ratio IC50,[1],2
same,IC50,[2]; read-out: IC50,25 nM
same,IC50,[2]; read-out: pIC50 (converted),25.1 nM
same,CC50,MT4,> 2000 nM
C=C(C)[C@@H]1CC[C@]2(C(=O)N3CCN(C(=O)/C=C/c4ccc(O)c(OC)c4)CC3)CC[C@]3(C)[C@H](CC[C@@H]4[C@@]5(C)CC[C@H](OC(=O)CC(C)(C)C(=O)O)C(C)(C)[C@@H]5CC[C@]43C)[C@@H]12,Ratio IC50,[1],2
same,IC50,[2]; read-out: IC50,18 nM
same,IC50,[2]; read-out: pIC50 (converted),18.2 nM
same,CC50,MT4,> 2000 nM
